Species on record: Homo sapiens
Assay: Thermal stabilization of human telomeric G-quadruplex FAM-TTAGGGTTAGGGTTAGGGTTAGGG-TAMRA DNA assessed as change in melting temperature at 1:5 DNA:ligand ratio by FRET assay
Procedure, shortened: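 FRET melting of 200 nM dual-labelled quadruplex in 50 mM Tris-HCl with KCl (100 mM for htelo and hras-1, 10 mM for KRAS and hras-2). Ligand at r = 5 ([ligand]/[quadruplex]; hras-2 tabulated at r = 4). Samples held 5 min at 20 °C, then heated 1 °C/min to 95 °C. ΔTM is the TM with ligand minus TM without ligand (±0.5 K). For hras-1 both biphasic transitions are given.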

`NCCOc1cc(C(=O)Nc2cc(OCCN)c3ccccc3n2)nc(C(=O)Nc2cc(OCCN)c3ccccc3n2)c1` showed a deltaTm of 35 K.
